Assay results: the RNAGym collection of RNA variant scans (doi:10.1038/nmeth.2970)

B1: GFP aptamer (parent)
chain: GCUUCUGGACUGCGAUGGGAGCACGAAACGUCGUGGCGCAAUUGGGUGGGGAAAGUCCUUAAAAGAGGGCCACCACAGAAGC

Variants of: B1
Assay: HiTS-RAP
Conditions: with EGFP
Method in brief: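 Aptamer templates containing a T7 promoter and ter site were sequenced on an Illumina GAIIx flowcell, transcribed in situ with T7 RNA polymerase and halted with GST-Tus for 30 minutes at 37°C. Clusters were imaged after 30 minutes at room temperature with EGFP-mOrange at 0.04 nM to 625 nM in fivefold steps. Kd was obtained from per-lane weighted Hill fits to decay-corrected, sequencing-normalised, per-sequence mean intensities, geometrically averaged over lanes. Three lanes entered that average, and non-rising sequences were given 125 nM.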

Variant	Kd [nM]
GCUUCUGGACUGCGAUGGGAGCACGAAACGUCGUGGCGCAAUUGGGUGGGUAAAGUCCUUAAAAGAGGGCCACCACAGAAGC [G51U]	28.8
GCUUCUGGACUGUGAUGGGAGCACGAAACGUCGCGGCGCAAUUGGGUGGGGAAAGUCCUUAAAAGAGGGCCACCACAGAAGC [C13U U34C]	36.2
GCUUCUGGACUGCGAUGGGAGCACGGGACGUCGUGGCGCAAUUGGGUGGGGAAAGUCCUUAAAAGAGGGCCACCACAGAAGC [A26G A27G]	2.12
GCUUCUGGACUGCGAUGGGAGCACAAAACGUCGUGGCGCAAUUGGGUGGGGAAAGUCCUUAAAAGAGGGCCACUACAGAAGC [G25A C74U]	4.63
GCUUCUGGACUGCGAUGGGAGCACGAAACGUCGUGGCGCAAUUGGGUCGGGAAAGUCCUUAAAAGAGGGCCACCACAGAAGC [G48C]	≥ 125
GCUUCUGGAUUGCGAUGGGAGCACGAGACGUCGUGGCGCAAUUGGGUGGGGAAAGUCCUUAAAAGAGGGCCACCACAGAAGC [C10U A27G]	3.1
GCUUCUGGACUGCGAUGGGAGCACGAAACGUCGUGGCGCAAUUCGGUGGGGAAAGUCCUUAAAAGAGGGCCACCACAGAAGC [G44C]	34.8
GCUUCUGGACUGCGAUGGGAGCACGAAACGUCGUGGCGCAAUUGGGUGGGGAAAGUCCUUAAAAGACGGCCACCACAGAAGC [G67C]	11.8
GCUUCUGGACUGCGAUGGGAGCACGAAACGUCGUGGCGCAAUUGGGUGGGGAAAGUCCUUAAAAGAAGGCCACCACAGAAGC [G67A]	14.2
GCUUCUGGACUGCGAUCGGAGCACGAAACGUCGUGGCGCAAUUGGGUGGGGAAAGUCCUUAAAAGAGGGCCACCACAGAAGC [G17C]	≥ 125
GCUUCUGGACUGCGAUAGGAGCACGAAACGUCGUGGCGCAAUUGGGUGGGGAAAGUCCUUAAAAGAGGGCCACCACAGAAGC [G17A]	≥ 125
GCUUCUGGACUGCGAUGGGAGCACGAAACAUCGUGGCGCAAUUGGGUGGGGAAAGUCCUUAAAAGAGAGCCACCACAGAAGC [G30A G68A]	31.8
GCUUCUGGACUGCGAUGGGAGCACGAAACGUCGUGGCGCAAUUGGGCGGGGAAAGUCCUUAAAAGAGGGCCACCACAGGAGC [U47C A79G]	62.1
GCUUCUGGACUGCGAUGGGAGCACGAAGCGUCGUGGCGCAAUUGGGUGGGGAAAGUCCUUAAAAGAGGGCCACCACAGAAGC [A28G]	4.55
GCUUCUGGACUGCGAUGGGAGCACGAAUCGUCGUGGCGCAAUUGGGUGGGGAAAGUCCUUAAAAGAGGGCCACCACAGAAGC [A28U]	4.46
GCUUCUGGACUGCGAUGGGAGCACGAAACGUCGUGGCGCAAUUGGGUGGGGCAAGUCCUUAAAAGAGGGCCACCACAGAAGC [A52C]	43.6
GCUUCUGGACUGCGAUGGGAGCACGAAACGUCGUGGCGCAAUUGGGCGGGGAAAGUCUUUAAAAGAGGGCCACCACAGAAGC [U47C C58U]	2.94
GCUUCUGGACUGUGAUGGGAGCACGAAGCGUCGUGGCGCAAUUGGGUGGGGAAAGUCCUUAAAAGAGGGCCACCACAGAAGC [C13U A28G]	3.77
GCUUCUGGACUGCGAUGGGAGCACGAGACGUCGCGGCGCAAUUGGGUGGGGAAAGUCCUUAAAAGAGGGCCACCACAGAAGC [A27G U34C]	9.07
GCUUCUGGACUGCGAUGGGAGCACGAAAUGUCGCGGCGCAAUUGGGUGGGGAAAGUCCUUAAAAGAGGGCCACCACAGAAGC [C29U U34C]	20.1
GCUUCUGCACUGCGAUGGGAGCACGAAACGUCGUGGCGCAAUUGGGUGGGGAAAGUCCUUAAAAGAGGGCCACCACAGAAGC [G8C]	61.5
GCUUCUGGACUGCGAUGGGAGCACGAAACGUCGUGGCGCAAUUGGCUGGGGAAAGUCCUUAAAAGAGGGCCACCACAGAAGC [G46C]	58.8
GCUUCUGGACUGCGAUGGGAGCACGAAACGUCGUGGCGCAAUUGGAUGGGGAAAGUCCUUAAAAGAGGGCCACCACAGAAGC [G46A]	18.7

Variant	Kd [nM]
GCUUCUGGACUGCGAUGGGAGCACGAAACGUCGUGGCGCAAUUGGUUGGGGAAAGUCCUUAAAAGAGGGCCACCACAGAAGC [G46U]	29.2
GCUUCUGGACUGCGAUGGGAGCACGAAACGUCGUGGCGCAAUUGGGUGGGGAAAGUCCUUAAAAGAGGGCCACCACACAAGC [G78C]	43.8
GCUUCUGGACUGCGAUGGGAGCACGAAACGUCGUGGCGGAAUUGGGUGGGGAAAGUCCUUAAAAGAGGGCCACCACAGAAGC [C39G]	9.2
GCUUCUGGACUGCGAUGGGAGCGCGAAACGUCGCGGCGCAAUUGGGUGGGGAAAGUCCUUAAAAGAGGGCCACCACAGAAGC [A23G U34C]	1.23
GCUUCUGGACUGCGAUGGGAGCACGAAACGUCGUGGCGCAAUUGCGUGGGGAAAGUCCUUAAAAGAGGGCCACCACAGAAGC [G45C]	178
GCUUCUGGACUGUGAUGGGAGCACGAAACGUCGUGGCGCAACUGGGUGGGGAAAGUCCUUAAAAGAGGGCCACCACAGAAGC [C13U U42C]	3.54
GCUUCUGGACUGCGAUGGGAGCACGAGACGUUGUGGCGCAAUUGGGUGGGGAAAGUCCUUAAAAGAGGGCCACCACAGAAGC [A27G C32U]	3.03
GCUUCUGGACUGCGAUGGGAGCACGAAACGCCGUGGCGCAACUGGGUGGGGAAAGUCCUUAAAAGAGGGCCACCACAGAAGC [U31C U42C]	19.5
GCUUCUGGAUUGCGAUGGGGGCACGAAACGUCGUGGCGCAAUUGGGUGGGGAAAGUCCUUAAAAGAGGGCCACCACAGAAGC [C10U A20G]	3.79
GCUUCUGGAUUGCGAUGGGAGCACGAAACGUUGUGGCGCAAUUGGGUGGGGAAAGUCCUUAAAAGAGGGCCACCACAGAAGC [C10U C32U]	6.54
GCUUCUGGACUGCGAUGGGAGCACGAAACGUCGUGGCGCAAUUGGGUGGGGAAAGUCCUUAAAAGAGGGCCUCCACAGAAGC [A72U]	17.7
GCUUCUGGACUGCGAUGGGAGCACGAAACGUCGCGGCGCAAUUGGGUGGGGAAAGUCCUUAAAAGAGGGCCACCACAGAAGC [U34C]	24.2
GCUUCUGGACUGCGAUGGGAGCACGAAACAUCGUGGCGCAAUUGGGUGGGGAAAGUCCUUAAAAGAGGGCCACCGCAGAAGC [G30A A75G]	41.1
GCUUCUGGACUGCGAUGGGAGCACGAAACGUCGUGGUGCAAUCGGGUGGGGAAAGUCCUUAAAAGAGGGCCACCACAGAAGC [C37U U43C]	12.8
GCUUCUGGACUGCGAUGGGAGCACGAAACGCCGUGGCGCAAUUGGGUGGGGAAAGUCCUUAAAAGAGGGCCACCACAGAAGC [U31C]	4.31
GCUUCUGGACUGCGAUGGGAGCACGACACGUCGUGGCGCAAUUGGGUGGGGAAAGUCCUUAAAAGAGGGCCACCACAGAAGC [A27C]	4.47
GCUUCUGGACUGCGAUGGGAGCGCGAAACGUCGUGGCGCAAUUGGGUGGGGAAAGUCCUUAAAAGAGGGCCACUACAGAAGC [A23G C74U]	2.27
GCUUCUGGACUGCGAUGGGAGCACGAAGCGUCGUGGCGCAAUUAGGUGGGGAAAGUCCUUAAAAGAGGGCCACCACAGAAGC [A28G G44A]	4.96
GCUUCUGGACUGCGAUGGGAGCACGAAGCGUCGUGGCGCAAUUGGGCGGGGAAAGUCCUUAAAAGAGGGCCACCACAGAAGC [A28G U47C]	1.08
GCUUCUGGACUGCGAAGGGAGCACGAAACGUCGUGGCGCAAUUGGGUGGGGAAAGUCCUUAAAAGAGGGCCACCACAGAAGC [U16A]	5.38
GCUUCUGGACUGCGACGGGAGCACGAAACGUCGUGGCGCAAUUGGGUGGGGAAAGUCCUUAAAAGAGGGCCACCACAGAAGC [U16C]	6.81
GCUUCUGGACUGCAAUGGGAGCACGGAACGUCGUGGCGCAAUUGGGUGGGGAAAGUCCUUAAAAGAGGGCCACCACAGAAGC [G14A A26G]	7.76
GCUUCUGGACAGCGAUGGGAGCACGAAACGUCGUGGCGCAAUUGGGUGGGGAAAGUCCUUAAAAGAGGGCCACCACAGAAGC [U11A]	4.13

Variant	Kd [nM]
GCUUCUGGACUGCGAUGGGAGCACAAAACGUCGUGGCGCAAUCGGGUGGGGAAAGUCCUUAAAAGAGGGCCACCACAGAAGC [G25A U43C]	2.24
GCUUCUGGACUGCGAUGGGAGCACGAAACGUUGUGGCGCAAUUGGGUGGGGAAAGUCCUUAAAAGAGAGCCACCACAGAAGC [C32U G68A]	60.2
GCUUCUGGACUGCGAUGGGAGCGCGAAACGUCGUGGCGCAAUUGGGUGGGGAAAGUCCUUAAAAGAGGGCCACCACAGAAGC [A23G]	5.87
GCUUCUGGACUCCGAUGGGAGCACGAAACGUCGUGGCGCAAUUGGGUGGGGAAAGUCCUUAAAAGAGGGCCACCACAGAAGC [G12C]	30.6
GCUUCUGGACUGCGAUGGGAGCACGAAGCGUCGUGGCGCAAUUGGAUGGGGAAAGUCCUUAAAAGAGGGCCACCACAGAAGC [A28G G46A]	14.2
GCUUCUGGACUGCGAUGGGCGCACGAAACGUCGUGGCGCAAUUGGGUGGGGAAAGUCCUUAAAAGAGGGCCACCACAGAAGC [A20C]	≥ 125
GCUUCUGGACUGCGAUGGGAGCACGAAACGUCGUGGCGCAAUUGGGUGGGGAAAAUCCUUAAAAGAGGGCCACCACAGAAGC [G55A]	≥ 125
GCUUCGGGACUGCGAUGGGAGCACGAAACGUCGUGGCGCAAUUGGGUGGGGAAAGUCCUUAAAAGAGGGCCACCACAGAAGC [U6G]	7.45
GCUUCUGGACUGCGAUGGGAGCACGAAACGUCGUGGCGCAAUCGGGUGGGGAAAGUCCUUAAAAGAGGGCCACCACAGAAGC [U43C]	4.76
GCUUCUGGACUGCGAUGGGAGCACGAAACGUCGUGGCGCAAGUGGGUGGGGAAAGUCCUUAAAAGAGGGCCACCACAGAAGC [U42G]	7.09
GCUUCUGGACUGCGAUGGGAGCACCAAACGUCGUGGCGCAAUUGGGUGGGGAAAGUCCUUAAAAGAGGGCCACCACAGAAGC [G25C]	7
GCUUCUGGACUGCGAUGGGAGCACGUAACGUCGUGGCGCAAUUGGGUGGGGAAAGUCCUUAAAAGAGGGCCACCACAGAAGC [A26U]	4.33
GCAUCUGGACUGCGAUGGGAGCACGAAACGUCGUGGCGCAAUUGGGUGGGGAAAGUCCUUAAAAGAGGGCCACCACAGAAGC [U3A]	3.51
GCUUCUGGACUGCGAUGGGAGCACGAAACGUCGUGGCGCAAUUGGGUGGGGAAAGUCCUUAAAUGAGGGCCACCACAGAAGC [A64U]	≥ 125
GCUUCUGGACUGCGAUGGGAGCACGAAACGUCGUGGCGCGAUUGGGUGGGGAAAGUCCUUAAAAGAGGGCCACCACGGAAGC [A40G A77G]	4.67
GCUUCUGGAGUGCGAUGGGAGCACGAAACGUCGUGGCGCAAUUGGGUGGGGAAAGUCCUUAAAAGAGGGCCACCACAGAAGC [C10G]	4.07
GCUUCUGGACUGCGGUGGGAGCACGAGACGUCGUGGCGCAAUUGGGUGGGGAAAGUCCUUAAAAGAGGGCCACCACAGAAGC [A15G A27G]	5.3
GCUUCUGGACUGCGAUGGGAGCACGAAACGUCGUGGCGCAAUUGGGUGGGGAAAGUCCUUAAAAGAGGGCCACCGCGGAAGC [A75G A77G]	6.48
GCUUCUGGAUUGCGAUGGGAGCGCGAAACGUCGUGGCGCAAUUGGGUGGGGAAAGUCCUUAAAAGAGGGCCACCACAGAAGC [C10U A23G]	5.08
GCUUCUGGACUGCGAUGGGAGCACGAAACGUCGUGGCGCAAUUGGGCGGGGAAAGUCCUUAAAAGAGGGCCACCACAGAAGC [U47C]	8.1
GCUUCUGGACUGCGAUGGGAGCACGAAACGUCGUGGCGCAAUUGGGGGGGGAAAGUCCUUAAAAGAGGGCCACCACAGAAGC [U47G]	5.28
